Measured values from ChEMBL document CHEMBL5329171, “First-in-class small molecule inhibitors of ICOS/ICOSL interaction as a novel class of immunomodulators” (RSC Med Chem, 2023).
pIC50: −log10 of the molar value.

Key:
ICOS-ICOSL [1] = biological target: T1, ICOS-ICOSL (Homo sapiens, UniProt O75144+Q9Y6W8); test: Inhibition of C-terminal IgG1 Fc region fused human ICOS extracellular domain (1 to 141 residues)/C-terminal polyhistidine tagged human ICOSL extracellular domain (1 to 258 residues) interaction incubated for 1 hr by TR-FRET assay; format: protein assay
T1 sequence (O75144 whole entry): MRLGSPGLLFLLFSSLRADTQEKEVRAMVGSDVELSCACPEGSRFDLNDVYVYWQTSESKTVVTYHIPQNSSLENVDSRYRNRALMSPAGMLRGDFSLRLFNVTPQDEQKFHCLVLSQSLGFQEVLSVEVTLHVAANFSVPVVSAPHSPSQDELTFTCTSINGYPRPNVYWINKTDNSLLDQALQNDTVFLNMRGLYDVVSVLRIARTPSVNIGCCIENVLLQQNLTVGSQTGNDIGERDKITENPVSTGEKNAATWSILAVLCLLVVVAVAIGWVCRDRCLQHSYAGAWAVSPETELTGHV
T1 sequence (Q9Y6W8 whole entry): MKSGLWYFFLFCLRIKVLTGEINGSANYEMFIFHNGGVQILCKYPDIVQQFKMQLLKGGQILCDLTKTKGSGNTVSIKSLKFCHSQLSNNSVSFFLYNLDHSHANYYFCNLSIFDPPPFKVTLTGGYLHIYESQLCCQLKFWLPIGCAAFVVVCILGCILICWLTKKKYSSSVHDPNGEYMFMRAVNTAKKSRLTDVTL
How it was run: (§1)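 Fc-tagged human ICOS and His-tagged ICOSL, 10 nM each final, with Tb cryptate anti-His mAb (1 nM) donor and XL665 anti-human Ab (10 nM) acceptor. Compounds in DMSO (0.1%)/PBS pH 7.4, 1 h at room temperature. Read 665/620 nm ratio ×100 with 340 nm excitation. Percent inhibition scaled 0% (DMSO) to 100% (1 μM anti-ICOS mAb). Triplicate, single run. Single-dose screen at 50 μM final; IC50 from dose–response.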

HEL 299 = test: Cytotoxicity against human HEL 299 cells; format: toxicity, cell-based
[2] = Metabolic stability in rat liver microsomes; format: ADME, Microsome
[3] = biological target: T2, ICOS-ICOSL (Homo sapiens) (UniProt O75144+Q9Y6W8); test: Inhibition of human ICOS expressed in Jurkat T cells coexpressing TCR/CD3 and NanoLuc luciferase reporter/ICOSL (unknown origin) expressed in CHO-K1 cells interaction assessed as reduction in luminescence; format: cell-based; conditions: dose 5-20 µM
How it was run: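 Commercial blockade kit, run per manufacturer's protocol. ICOS effector Jurkat cells (NanoLuc reporter) co-cultured with ICOSL/CHO-K1 cells carrying a TCR/CD3 activator. Compound tested at 5, 10 and 20 μM; anti-ICOS mAb (100 nM) as positive control. Luminescence compared with untreated control. Triplicate, single run.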

[4] = Stability in simulated intestinal fluid at pH 6.5; format: ADME; conditions: simulated gi fluid
[5] = Stability in simulated gastric fluid at pH 1.6; format: ADME; conditions: simulated gi fluid
[6] = Metabolic stability in human plasma measured at 120 mins; format: ADME, cell-free; conditions: 2 h
[7] = biological target: T2, ICOS-ICOSL (Homo sapiens); test: Inhibition of C-terminal IgG1 Fc region fused human ICOS extracellular domain (1 to 141 residues)/C-terminal polyhistidine tagged human ICOSL extracellular domain (1 to 258 residues) interaction assessed as reduction in FRET signal at 50 uM incubated for 1 hr by TR-FRET assay relative to control; format: protein assay; how it was run: as §1
ICOS-ICOSL [8] = biological target: T1, ICOS-ICOSL; test: Inhibition of ICOS (unknown origin)/C-terminal IgG1 FC region fused human ICOSL interaction by ELISA; format: protein assay
How it was run: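 Commercial ICOS/ICOSL ELISA kit, run per manufacturer's protocol. Anti-ICOS antagonist mAb as positive control. Triplicate, single run.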

SMILES | pIC50 (ICOS-ICOSL [1]) | also measured
COc1ccc(C(=O)Nc2cc(Cl)cc3c2[nH]c2cnccc23)cc1 | 4.31 | 
COc1cccc(C(=O)Nc2cc(Cl)cc3c2[nH]c2cnccc23)c1 | 4.43 | 
COc1ccccc1C(=O)Nc1cc(Cl)cc2c1[nH]c1cnccc12 | 4.36 | 
CC1(C)CN[C@@H](C(=O)Nc2cc(Cl)cc3c2[nH]c2cnccc23)CO1 | 4.96 | 
COc1c(Cl)cc2c([nH]c3cnccc32)c1NC(=O)c1cncnc1C | 5.25 | 
O=C(Nc1cc(Cl)cc2c1[nH]c1cnc(NCc3ccccc3)cc12)c1cccnc1 | 5.33 | Activity (HEL 299): Non-Toxic; Stability [2]: Stable; inhibition [3]: Dose-Dependent Effect; Stability [4]: Stable; Stability [5]: Stable; Stability [6]: Stable
O=C(Nc1cc(Cl)cc2c1[nH]c1cnccc12)c1ccccc1 | < 4.30 | 
O=C(Nc1cc(Cl)cc2c1[nH]c1cnc(NCc3ccccc3)cc12)c1ccccn1 | 4.81 | 

Continued, in another order:

pIC50 (ICOS-ICOSL [1]) | SMILES | also measured
4.54 | O=C(Nc1cc(Cl)cc2c1[nH]c1cnccc12)c1ccccn1 | 
< 4.30 | O=C(Nc1ccc(Cl)cc1)c1cc2c(cc1O)[nH]c1ccccc12 | 
4.86 | O=C(Nc1cc(Cl)cc2c1[nH]c1cnccc12)c1cccnc1 | 
4.51 | O=C(Nc1cc(Cl)cc2c1[nH]c1cnccc12)c1ccncc1 | 
4.74 | O=C(Nc1cc(Cl)cc2c1[nH]c1cnc(NCc3ccccc3)cc12)c1ccncc1 | 
< 4.30 | O=C(Nc1ccc(Cl)cc1)c1c(O)ccc2c1[nH]c1ccccc12 | 
4.43 | O=C(Cc1ccccn1)Nc1cc(Cl)cc2c1[nH]c1cnccc12 | 
4.91 | COc1c(Cl)cc2c([nH]c3cnccc32)c1NC(=O)c1cccnc1C | inhibition [7]: > 90%; pIC50 (ICOS-ICOSL [8]): 4.99
< 4.30 | CCOc1ccc(-c2nc(C(=O)Nc3ccccc3Cl)cc3c2[nH]c2ccccc23)cc1OC | 
